Converted amounts (≈) assume the structure as drawn. The source made the active and inactive calls.
Assays:
[1] = tested on: Human immunodeficiency virus 1; assay: Antiviral activity against HIV1 3B infected in human H9 T cells after 4 days by ELISA; type: functional, organism-based; details: for EC50: Human immunodeficiency virus 1, 3B, H9, 96 h
Procedure, shortened: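 H9 T cells kept in RPMI 1640 with 10% fetal calf serum at 37 °C, 5% CO2, used in log phase. Infected with HIV-1 IIIB (MOI 0.1-0.01 IU/cell) for 1 h, washed, and seeded at 4 × 10^5 cells/mL with compound diluted in medium. After 4 days at 37 °C, p24 in medium was read by sandwich ELISA (cutoff 12.5 pg/mL) against a p24 standard curve. EC50 was derived.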

H9 = assay: Cytotoxicity against human H9 cells; type: cell-based
Procedure, shortened: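 Uninfected H9 T cells (log phase, RPMI 1640 + 10% FCS) were seeded at 4 × 10^5 cells/mL with compound diluted in medium and kept 4 days at 37 °C, 5% CO2. Cell density was counted by Coulter counter and IC50 was derived.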

[2] = Therapeutic index, ratio of IC50 for human H9 cells to EC50 for HIV1 3B; type: cell-based; details: H9 cells infected with HIV-1 3B, read-out: TI

| EC50 [1] | SMILES | Activity [1] | IC50 (H9) | selectivity ratio [2] |
| --- | --- | --- | --- | --- |
| – | CC1=CC[C@@H]([C@@H](C)[C@H]2CC[C@@]3(C)[C@@H]4C[C@@H](O)[C@H]5C(C)(C)OC(=O)C=C[C@@]56C[C@@]46CC[C@]23C)OC1=O [KADSULACTONE A] | inactive | 8.6 µg/mL (≈ 17.8 µM) | – |
| – | CC1=CC[C@@H]([C@@H](C)[C@H]2CC[C@@]3(C)C4=C(C=C5C=CC(=O)OC(C)(C)[C@@H]5[C@H](O)C4)CC[C@]23C)OC1=O [LANCILACTONE A] | inactive | 14.3 µg/mL (≈ 29.8 µM) | – |
| – | CC1=CC[C@@H]([C@@H](C)[C@H]2CC[C@@]3(C)C4=C(C=C5C=CC(=O)OC(C)(C)[C@@H]5C=C4)CC[C@]23C)OC1=O [LANCILACTONE B] | inactive | 7.1 µg/mL (≈ 15.3 µM) | – |
| 1.4 µg/mL (≈ 3.01 µM) | CC1=CC[C@@H]([C@@H](C)[C@H]2CC[C@@]3(C)C4=C(C=C(CCC(=O)O)C(=C(C)C)C=C4)CC[C@]23C)OC1=O [LANCILACTONE C] | – | > 100 µg/mL | > 71.4 |
| 0.045 µg/mL (≈ 0.168 µM) | Cc1cn([C@H]2C[C@H](N=[N+]=[N-])[C@@H](CO)O2)c(=O)[nH]c1=O [ZIDOVUDINE] | – | – | – |

— ChEMBL document CHEMBL1157991, “Novel anti-HIV lancilactone C and related triterpenes from Kadsura lancilimba” (J Nat Prod, 1999)
